Results: ChEMBL document CHEMBL3124885, “Discovery of 7-tetrahydropyran-2-yl chromans: β-site amyloid precursor protein cleaving enzyme 1 (BACE1) inhibitors that reduce amyloid β-protein (Aβ) in the central nervous system” (J Med Chem, 2014)

What was measured:
[1] = Ratio of unbound drug level in brain to plasma in CD-1 mouse measured at 4 hrs; assay type: ADME; conditions: for Kp uu at 4 h: CD-1, mouse, read-out: K(p,uu,brain)
In short: (§1)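 Male CD-1 mice given 10 mg/kg po, 3 per cohort; plasma and brain collected at 1 and 4 h. Free brain/plasma ratio from unbound concentrations; coverage ratio = free brain concentration divided by HEK293 Aβ₁₋₄₀ cell IC50.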

Brain [2] = assay: Fraction unbound in CD-1 mouse brain at 10 mg/kg, po measured at 4 hrs; assay type: ADME, organism-based; set-up: dose 10 mg/kg, route oral; conditions: in vivo
In short: (§2)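 Male CD-1 mice, 3 per cohort, dosed 10 mg/kg orally; brains harvested at 1 and 4 h.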

[3] = Ratio of unbound drug level in brain to plasma in CD-1 mouse measured at 1 hr; assay type: ADME; conditions: for Kp uu at 1 h: CD-1, mouse, read-out: K(p,uu,brain); in short: as §1
Brain [4] = assay: Fraction unbound in CD-1 mouse brain at 10 mg/kg, po measured at 1 hr; assay type: ADME, organism-based; set-up: dose 10 mg/kg, route oral; conditions: in vivo; in short: as §2
Plasma [5] = assay: Unbound plasma concentration in CD-1 mouse at 3 mg/kg, iv and 10 mg/kg, po measured at 4 hrs; assay type: ADME, organism-based; conditions: in vivo
In short: (§3)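 Male CD-1 mice, 3 per cohort, dosed 3 mg/kg iv and 10 mg/kg po; plasma drawn at 1 and 4 h, brains harvested from oral groups only. Formulations varied by compound: 40% PEG 400/10% EtOH/50% H₂O; 30% captisol in H₂O; iv 50 mM citrate in saline (pH 4); po 1% CMC/0.5% Tween/5 mM citrate in H₂O.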

Plasma [6] = assay: Unbound plasma concentration in CD-1 mouse at 3 mg/kg, iv and 10 mg/kg, po measured at 1 hr; assay type: ADME, organism-based; conditions: in vivo; in short: as §3
[7] = Oral bioavailability in CD-1 mouse at 10 mg/kg; assay type: ADME, organism-based; conditions: in vivo
Mus musculus = assay: Hepatic clearance in CD-1 mouse at 3 mg/kg, iv; assay type: ADME, organism-based, Liver; set-up: dose 3 mg/kg, route intravenous; conditions: in vivo; in short: as §3
[8] = Clearance in CD-1 mouse liver microsomes at 1 uM after 20 mins by LC-MS/MS analysis in presence of NADPH; assay type: ADME, Microsome
In short: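 Compound at 1 μM incubated with mouse liver microsomes for 20 min at 37 °C with NADPH.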

[9] = Dissociation constant, pKa of the compound by parallel capillary electrophoresis method; assay type: physicochemical
In short: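 pKa determined by a 24-point parallel capillary electrophoresis method, quantitation by UV absorbance at 229 nm.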

[10] = Drug uptake in Hartley guinea pig CSF at 60 mg/kg, po measured at 5 hrs; assay type: ADME, organism-based, Cavia porcellus, Cerebrospinal fluid; set-up: dose 60 mg/kg, route oral; conditions: read-out: Drug uptake
In short: (§4)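 Male Hartley guinea pigs, oral dosing (CMC/Tween/citrate suspension or PEG/EtOH/H₂O solution), six or eight animals per cohort; CSF drug concentration (nM) measured at each time point.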

[11] = Ratio of unbound drug level in brain to plasma in Hartley guinea pig at 60 mg/kg, po measured at 5 hrs; assay type: ADME, organism-based, Cavia porcellus; set-up: dose 60 mg/kg, route oral; conditions: brain and plasma (unbound), read-out: K(p,uu,brain)
In short: (§5)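 Male Hartley guinea pigs given single oral doses of 30, 60 or 100 mg/kg in 1% CMC/0.5% Tween/5 mM citrate in H₂O, 6–8 animals per cohort. Plasma, brain and CSF sampled at 1–12 h; free brain to free plasma ratio computed.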

[12] = Fraction unbound in Hartley guinea pig brain at 60 mg/kg, po measured at 5 hrs; assay type: ADME, organism-based, Cavia porcellus; set-up: dose 60 mg/kg, route oral; conditions: in vivo
[13] = Unbound plasma concentration in Hartley guinea pig at 60 mg/kg, po measured at 5 hrs; assay type: ADME, organism-based, Cavia porcellus; set-up: dose 60 mg/kg, route oral; conditions: in vivo
In short: (§6)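 Male Hartley guinea pigs were dosed orally at 30, 60 or 100 mg/kg, with six or eight animals per cohort. The vehicle was either a suspension in 1% CMC/0.5% Tween/5 mM citrate in H₂O or a 40/10/50 PEG/EtOH/H₂O solution, depending on compound. Unbound plasma concentration was sampled at 1–12 h post-dose alongside brain, CSF and CSF Aβ₁₋₄₀.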

[14] = Drug uptake in Hartley guinea pig CSF at 60 mg/kg, po measured at 3 hrs; assay type: ADME, organism-based, Cavia porcellus, Cerebrospinal fluid; set-up: dose 60 mg/kg, route oral; conditions: read-out: Drug uptake; in short: as §4
[15] = Fraction unbound in Hartley guinea pig brain at 60 mg/kg, po measured at 3 hrs; assay type: ADME, organism-based, Cavia porcellus; set-up: dose 60 mg/kg, route oral; conditions: in vivo
[16] = Ratio of unbound drug level in brain to plasma in Hartley guinea pig at 60 mg/kg, po measured at 3 hrs; assay type: ADME, organism-based, Cavia porcellus; set-up: dose 60 mg/kg, route oral; conditions: brain and plasma (unbound), read-out: K(p,uu,brain); in short: as §5
[17] = Unbound plasma concentration in Hartley guinea pig at 60 mg/kg, po measured at 3 hrs; assay type: ADME, organism-based, Cavia porcellus; set-up: dose 60 mg/kg, route oral; conditions: in vivo; in short: as §6

SMILES | Kp uu at 4 h [1] | Drug uptake(free) (Brain [2]) | Kp uu at 1 h [3] | Drug uptake(free) (Brain [4]) | Cp(f) (Plasma [5]) | Cp(f) (Plasma [6]) | bioavailability [7] | CLH (Mus musculus) | CLhep predicted at 1 µM [8] | other results
CN1C(=O)[C@]2(N=C1N)c1cc(-c3cncc(F)c3)ccc1O[C@H]1CCOC[C@@H]12 (racemic) | < 0.14 | < 2.3 nM | 0.028 | 4.4 nM | 17 nM | 160 nM | 38% | 140 mL/min/kg | 45 mL/min/kg | –
C[C@]12CCOC[C@@H]1[C@]1(COC(N)=N1)c1cc(-c3cncc(Cl)c3)ccc1O2 (racemic) | 0.048 | 5.8 nM | 0.082 | 18 nM | 120 nM | 220 nM | 76% | 34 mL/min/kg | 60 mL/min/kg | –
C[C@H]1OCC[C@H]2Oc3ccc(-c4cccnc4F)cc3[C@]3(N=C(N)N(C)C3=O)[C@H]12 (racemic) | < 0.012 | < 0.75 nM | 0.027 | 7.1 nM | 63 nM | 260 nM | 75% | 72 mL/min/kg | 51 mL/min/kg | –
C[C@]12CCOC[C@@H]1[C@]1(COC(N)=N1)c1cc(-c3cncc(Cl)c3)c(F)cc1O2 (racemic) | – | – | – | – | – | – | – | – | 65 mL/min/kg | –
CN1C(=O)[C@]2(N=C1N)c1cc(-c3cccc(OC(F)F)c3)c(F)cc1O[C@H]1CCOC[C@@H]12 (racemic) | – | – | – | – | – | – | – | – | 21 mL/min/kg | –
CN1C(=O)[C@]2(N=C1N)c1cc(-c3cccnc3F)c(F)cc1O[C@H]1CCOC[C@@H]12 (racemic) | – | – | – | – | – | – | – | – | 40 mL/min/kg | –
C[C@]12CCOC[C@@H]1[C@]1(COC(N)=N1)c1cc(-c3cccnc3F)c(F)cc1O2 (racemic) | – | – | – | – | – | – | – | – | 84 mL/min/kg | –
CN1C(=O)[C@]2(N=C1N)c1cc(-c3cccc(C#N)c3)ccc1O[C@H]1CCOC[C@@H]12 (racemic) | 0.025 | 4.3 nM | 0.014 | 3 nM | 170 nM | 210 nM | 103% | 35 mL/min/kg | 17 mL/min/kg | –
C[C@H]1OCC[C@H]2Oc3ccc(-c4cccnc4F)cc3[C@@]3(COC(N)=N3)[C@H]12 (racemic) | – | – | – | – | – | – | – | – | – | pKa [9]: 6.4
C[C@@]12COCC[C@H]1Oc1ccc(-c3cccnc3F)cc1[C@@]21COC(N)=N1 (racemic) | – | – | – | – | – | – | – | – | – | pKa [9]: 6.4
C[C@]12CCOC[C@@H]1[C@]1(COC(N)=N1)c1cc(-c3cc(F)cc(Cl)c3)ccc1O2 | 0.68 | 2.5 nM | 0.76 | 7.2 nM | 3.7 nM | 9.5 nM | 43% | 48 mL/min/kg | 57 mL/min/kg | pKa [9]: 6.7
CN1C(=O)[C@]2(N=C1N)c1cc(-c3cccc(C#N)c3)ccc1O[C@H]1CCOC[C@@H]12 | – | – | – | – | – | – | – | – | – | concentration at 5 h [10]: 40 nM; Kp uu at 5 h [11]: 0.085; Drug uptake(free) [12]: 6.7 nM; Cp(f) [13]: 79 nM; concentration at 3 h [14]: 90 nM; Drug uptake(free) [15]: 12 nM; Kp uu at 3 h [16]: 0.046; Cp(f) [17]: 260 nM
CN1C(=O)[C@]2(N=C1N)c1cc(-c3cc(F)cc(Cl)c3)ccc1O[C@H]1CCOC[C@@H]12 (racemic) | 0.029 | 0.49 nM | 0.032 | 0.28 nM | 17 nM | 8.7 nM | 67% | 22 mL/min/kg | 32 mL/min/kg | –
CN1C(=O)[C@]2(N=C1N)c1cc(-c3cccnc3F)ccc1O[C@H]1CCOC[C@@]12C (racemic) | 0.15 | 3.7 nM | 0.036 | 1.9 nM | 25 nM | 53 nM | 15% | 51 mL/min/kg | 55 mL/min/kg | –
CN1C(=O)[C@]2(N=C1N)c1cc(-c3cccnc3F)ccc1O[C@H]1CCOC[C@@H]12 (racemic) | – | 8.4 nM | – | 11 nM | 75 nM | 320 nM | – | 70 mL/min/kg | 46 mL/min/kg | K(p,uu,brain) ([1]; mouse, 4 h): 0.11; K(p,uu,brain) ([3]; mouse, 1 h): 0.034
CN1C(=O)[C@]2(N=C1N)c1cc(-c3cncc(Cl)c3)ccc1O[C@H]1CCOC[C@@H]12 (racemic) | < 0.11 | < 0.8 nM | 0.038 | 1 nM | 7.5 nM | 26 nM | 19% | 110 mL/min/kg | 54 mL/min/kg | –
C[C@]12CCOC[C@@H]1[C@]1(COC(N)=N1)c1cc(-c3cccnc3F)ccc1O2 (racemic) | – | – | – | – | – | – | – | – | 61 mL/min/kg | –
